How the values were obtained:
HeLa = assay: Cytotoxicity against human HeLa cells after 72 hrs by MTT assay; assay type: functional, cell-based
Procedure, shortened: (§1)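 MTT read-out of cell viability in A549 (human lung adenocarcinoma) and HeLa (cervical cancer) cells. Values are means of three independent experiments, each run in triplicate.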

[1] = Inhibition of baker's yeast alpha-glucosidase using p-nitrophenyl-alpha-D-glucopyranoside as substrate incubated with enzyme for 10 mins prior to substrate challenge for 15 mins by microplate reader analysis; design: species or system Saccharomyces cerevisiae
Procedure, shortened: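 Run in 96-well format, read as absorbance at 405 nm. Control used phosphate buffer in place of sample; blank used phosphate buffer in place of α-glucosidase. Inhibition (%) = [(ODcontrol − ODcontrol blank) − (ODtest − ODtest blank)]/(ODcontrol − ODcontrol blank) × 100. Acarbose served as positive control. Means of three independent experiments, each in triplicate.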

A549 = assay: Cytotoxicity against human A549 cells after 72 hrs by MTT assay; assay type: functional, cell-based; settings: A549, 72 h; procedure, shortened: as §1

SMILES	IC50 (HeLa) [µM]	IC50 [1] [µM]	IC50 (A549) [µM]
C/C(=C\Cc1c(O)cc2c(c1O)CNC2=O)CC/C=C(\C)C(=O)O	> 100	> 200	> 100
C/C(=C\Cc1c(O)cc2c(c1O)CN(CCO)C2=O)CC/C=C(\C)C(=O)O	> 100	24.2	> 100
C/C(=C\Cc1c(O)cc2c(c1O)CN([C@H](C(=O)O)C(C)C)C2=O)CC/C=C(\C)C(=O)O	> 100	12.8	> 100
CC[C@H](C)[C@@H](C(=O)O)N1Cc2c(cc(O)c(C/C=C(\C)CC/C=C(\C)C(=O)O)c2O)C1=O	> 100	39.6	> 100
COC(=O)CC/C(C)=C/Cc1c(O)cc2c(c1O)CNC2=O	> 100	145	> 100
COC(=O)C/C=C(\C)CCc1c(O)cc2c(c1O)CNC2=O	> 100	10.3	> 100
COC(=O)CC/C(C)=C/Cc1c(O)cc2c(c1O)CN(CCO)C2=O	> 100	97.8	> 100
COC(=O)C/C=C(\C)CCc1c(O)cc2c(c1O)CN(CCO)C2=O	> 100	18.6	96.1
COC(=O)CC/C(C)=C/Cc1c(O)cc2c(c1O)CN([C@@H](Cc1ccccc1)C(=O)OC)C2=O	> 100	15.5	89.7
COC(=O)C/C=C(\C)CCc1c(O)cc2c(c1O)CN([C@@H](Cc1ccccc1)C(=O)OC)C2=O	> 100	19.8	> 100
COc1cc2c(c(O)c1C/C=C(\C)CCC=C(C)C)CN(CCc1ccccc1)C2=O	40.5	5.3	49
O=C(O)[C@@H](Cc1ccccc1)N1Cc2ccccc2C1=O	> 100	> 200	> 100
CC[C@H](C)[C@@H](C(=O)O)N1Cc2ccccc2C1=O	> 100	> 200	> 100
CC(C)[C@@H](C(=O)O)N1Cc2ccccc2C1=O	> 100	> 200	89.7
CC(C)[C@H](C(=O)O)N1Cc2ccccc2C1=O	> 100	> 200	41.5
O=C(O)[C@H](Cc1ccccc1)N1Cc2ccccc2C1=O	> 100	> 200	> 100
C[C@H]1O[C@H](O[C@H]2[C@H](O)[C@@H](O)[C@@H](O[C@H]3[C@H](O)[C@@H](O)C(O)O[C@@H]3CO)O[C@@H]2CO)[C@H](O)[C@@H](O)[C@@H]1N[C@H]1C=C(CO)[C@@H](O)[C@H](O)[C@H]1O (some centres undefined) [ACARBOSE]		383	
